The record followed here is PubChem BioAssay.

Test [1] is described as follows: Her2 expression decrease, cell viability multiplex – SKBR3 breast tumor cells, AlphaScreen, ATP viability, primary screen (AID 461;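 active means Her2 level under about 52% in both replicate screens, with viability over 70% of control, limit read from the data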;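 on Her2 level: lower value means less Her2 protein in the cells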;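 on viability: percent of carrier control wells set as 100% viability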). To be noted: SKBR3 Her2 protein level, 18-24 h, measured here: SKBR3 viability, ATP luminescence, at 10 µM. On the technique in general: In Alpha technology, singlet oxygen from a donor bead excites a nearby acceptor bead.
Test [2] deals with Receptor tyrosine-protein kinase erbB-2 (Homo sapiens) (UniProt P04626). Described as above. The conditions noted are these: 18-24 h, at 10 µM, stronger effect = lower value.
Chain of Receptor tyrosine-protein kinase erbB-2 (Homo sapiens) (P04626 whole entry, looked up): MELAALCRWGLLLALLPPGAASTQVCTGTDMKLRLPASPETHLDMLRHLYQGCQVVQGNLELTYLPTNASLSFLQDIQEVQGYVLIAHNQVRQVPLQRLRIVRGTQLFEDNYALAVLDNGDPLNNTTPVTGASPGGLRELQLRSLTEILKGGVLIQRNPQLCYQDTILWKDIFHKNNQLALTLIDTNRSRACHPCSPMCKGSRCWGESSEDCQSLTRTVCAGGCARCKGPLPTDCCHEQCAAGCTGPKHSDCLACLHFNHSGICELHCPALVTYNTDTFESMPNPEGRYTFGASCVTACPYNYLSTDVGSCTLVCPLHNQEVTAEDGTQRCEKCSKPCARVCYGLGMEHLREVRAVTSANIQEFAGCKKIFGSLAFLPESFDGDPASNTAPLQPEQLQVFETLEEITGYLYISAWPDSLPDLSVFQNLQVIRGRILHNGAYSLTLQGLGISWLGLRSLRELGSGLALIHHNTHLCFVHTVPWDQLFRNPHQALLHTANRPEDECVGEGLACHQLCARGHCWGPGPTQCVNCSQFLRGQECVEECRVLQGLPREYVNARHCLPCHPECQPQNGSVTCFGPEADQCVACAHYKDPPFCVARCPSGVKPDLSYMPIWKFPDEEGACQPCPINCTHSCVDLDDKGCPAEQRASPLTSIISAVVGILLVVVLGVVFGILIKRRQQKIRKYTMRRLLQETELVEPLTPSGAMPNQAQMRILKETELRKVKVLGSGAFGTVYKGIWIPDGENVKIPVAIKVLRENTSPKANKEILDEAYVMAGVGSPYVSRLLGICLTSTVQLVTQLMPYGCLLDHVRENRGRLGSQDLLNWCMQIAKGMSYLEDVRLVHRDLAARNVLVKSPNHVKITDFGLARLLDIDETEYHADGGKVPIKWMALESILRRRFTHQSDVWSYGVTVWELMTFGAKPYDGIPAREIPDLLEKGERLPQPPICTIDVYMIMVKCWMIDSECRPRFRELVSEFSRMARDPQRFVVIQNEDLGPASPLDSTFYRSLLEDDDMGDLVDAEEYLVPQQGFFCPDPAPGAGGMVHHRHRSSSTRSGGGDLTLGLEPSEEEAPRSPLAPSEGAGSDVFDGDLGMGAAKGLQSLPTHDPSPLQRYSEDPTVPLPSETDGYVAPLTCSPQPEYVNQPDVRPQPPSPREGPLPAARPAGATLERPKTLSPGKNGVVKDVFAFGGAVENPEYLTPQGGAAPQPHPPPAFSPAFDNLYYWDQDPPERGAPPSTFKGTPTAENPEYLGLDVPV
A short description of test [3]: reduced viability of SK-BR-3 breast cancer cells – cell-based, 24 h, human, pilot screen (AID 572).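 Further: compound exposure lasted between 18 and 24 h rather than exactly 24 h; 100% = carrier-treated control wells.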 The conditions noted are these: SK-BR-3 viability, CellTiter-Glo luminescence, at 10 µM, stronger effect = lower value. Background: In ATP-based viability assays light output follows the ATP content of the culture.
Test [4] in a line: HUVEC growth inhibition – cell-based, human, primary screen (AID 575;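 active means viability at or below 30% in both replicate assays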;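 further: 100% = median of untreated cell wells with 0.1% DMSO on each plate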). To be noted: HUVEC proliferation, CellTiter-Glo luminescence, 72 h; at 10 µM; stronger effect = lower value. Put shortly: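 system = HUVEC primary cells | amount = 1250 cells/well | buffer or medium = supplemented EBM, 2% fetal bovine serum | dosing = single-point 10 µM, DMSO 0.1% final | times = 72 h compound incubation | detection = CTG luminescence | read-out = % viability relative to median vehicle-well signal on each plate | control set = vehicle and MePR control wells | format = collagen-coated 384-well format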

Test [5] in a line: H69AR cell proliferation blockers – human, duplicate replicates, primary screen (AID 580;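 active means viability at or under a set limit in both replicates, limit being median viability minus 3 SD, cut at about 48% in these data, passing the limit was not always enough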;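 further: 100% = mean luminescence of untreated wells and 0% = no signal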). The conditions noted are these: H69AR lung tumor cells viability, ATP luminescence, 72 h; at 10 µM; stronger effect = lower value.
Test [6] in a line: MRP1 drug-resistance reversers in H69AR cells – cell-based, doxorubicin co-treatment, pilot screen (AID 601;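 active means viability loss from added drug above about 55%, and viability with drug at most 40%, in both replicates, limit read from the data, passing the limit was not always enough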). The conditions noted are these: CellTiter-Glo, 72 h, at 10 µM; for differential viability (reversal): stronger effect = higher value.
Test [7] is described as follows: yeast transport mutant growth inhibition pilot in 384-well plates, post-Golgi transport modulator project (AID 636; in the data active means inhibition above about 31%). To be noted: absorbance 615 nm, about 18 h, stronger effect = higher value.
The nature of test [8]: growth suppression of yeast trafficking mutant, preliminary HTS, modulators of trafficking downstream of Golgi apparatus project, 1536-format plate, OD 615 nm (AID 637; in the data active means inhibition above about 30%). To be noted: yeast transport mutant growth, absorbance 615 nm, 18 h; stronger effect = higher value.
Setting [9] is: H69AR cells + 2 uM doxorubicin, measured here: viability with 2 uM doxorubicin, stronger effect = lower value.
Setting [10] is: H69AR cells, compound alone cytotoxicity.

Activity calls are given as the source filed them.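 How the source made its calls, unless noted: active means viability at or below 10% of carrier control in both of two separate runs; inconclusive means viability at or below 10% in only one of the two runs; inactive means the rest.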

In general, viability refers to a read-out of living cells in per cent, often relative to untreated cells. What is called inhibition is the relative decrease from the control value, in per cent.

With `CCOC(=O)Nc1cc(OCC)c(NC(=O)C2CC2)cc1OCC`, the viability is 97% in test [1]; 97% (inactive) in test [3]; 111% (inactive) in test [4]; 100% (inactive) in test [5]; 87.3% in test [6] (setting [9]); 100% in test [6] (setting [10]). In addition, the Her2 level in test [2] was 112% (inactive). In addition, in test [6] (H69AR cells + 2 uM doxorubicin), the differential viability (reversal) is 12.8% (inactive). Further, the inhibition in test [7] is -6.13% (inactive); in test [8] it was -4.26% (inactive).
Regarding `CCC(CO)Nc1ncnc2c1cnn2-c1ccc(Cl)cc1` (stereo not given), the viability in test [1] is 94.5%; in test [3], 94.5% (inactive); in test [4], 91.7% (inactive); in test [5] it was 93.7% (inactive); in test [6] (setting [9]) it was 80.2%; in test [6] (setting [10]), 93.7%. The Her2 level in test [2] was 126% (inactive). Also, the differential viability (reversal) in test [6] (H69AR cells + 2 uM doxorubicin) was 13.5% (inactive). Moreover, the inhibition in test [7] is -5.73% (inactive); in test [8] it was -5% (inactive).
For the molecule `CCCOC(=O)c1[nH]c2c(c1C)C(=O)CC(c1ccc(OC)c(OC)c1)C2` (stereo not given), the viability is 99% in test [1]; 99% (inactive) in test [3]; 84.7% (inactive) in test [4]; 96% (inactive) in test [5]; 95.3% in test [6] (setting [9]); 96% in test [6] (setting [10]). Moreover, the Her2 level in test [2] is 151% (inactive). Moreover, the differential viability (reversal) in test [6] (H69AR cells + 2 uM doxorubicin) is 0.765% (inactive). In addition, the inhibition was 2.63% (inactive) in test [7] and -11.2% (inactive) in test [8].
Turning to `COc1ccc2cnn(-c3ccccc3)c(=O)c2c1OC`, the viability was 98% in test [1]; 98% (inactive) in test [3]; 126% (inactive) in test [4]; 103% (inactive) in test [5]; 84.6% in test [6] (setting [9]); 103% in test [6] (setting [10]). Further, the Her2 level in test [2] was 91% (inactive). Further, the differential viability (reversal) in test [6] (H69AR cells + 2 uM doxorubicin) is 18.2% (inactive). Besides, the inhibition in test [7] was -1.71% (inactive); in test [8], 1.64% (inactive).
As for `C=CCSc1nc(N)c(C(=O)Nc2ccccc2C)cc1C(N)=O`, the viability in test [1] was 93%; in test [3], 93% (inactive); in test [4], 99.9% (inactive); in test [5], 87.4% (inactive); in test [6] (setting [9]) it was 89.6%; in test [6] (setting [10]), 87.4%. The Her2 level in test [2] is 121% (inactive). Besides, the differential viability (reversal) in test [6] (H69AR cells + 2 uM doxorubicin) is -2.21% (inactive). The inhibition in test [7] was 4.42% (inactive); in test [8], 4.67% (inactive).
In the case of `O=C(Cn1ccc2ccccc2c1=O)NCCC(=O)NC1CCN(Cc2ccccc2)CC1`, the viability in test [1] was 58%; in test [3], 58% (inactive); in test [4] it was 107% (inactive); in test [5], 100% (inactive); in test [6] (setting [9]) it was 82.8%; in test [6] (setting [10]), 100%. The Her2 level in test [2] was 106% (inactive). Moreover, in test [6] (H69AR cells + 2 uM doxorubicin), the differential viability (reversal) was 17.5% (inactive). Moreover, the inhibition in test [7] was 3.29% (inactive); in test [8], -4.91% (inactive).
For the molecule `CCc1nnc(NC(=O)CSc2nnc(-c3ccc(OC)cc3)n2C)s1`, the viability is 87% in test [1]; 87% (inactive) in test [3]; 89.3% (inactive) in test [4]; 104% (inactive) in test [5]; 98.6% in test [6] (setting [9]); 104% in test [6] (setting [10]). For the same molecule, the Her2 level in test [2] is 94% (inactive). In test [6] (H69AR cells + 2 uM doxorubicin), the differential viability (reversal) was 5.08% (inactive). Moreover, the results for the inhibition in test [7] and in test [8] were -2.8% (inactive) and 1.8% (inactive), respectively.
Regarding `O=C1CCN(C(=O)c2ccccc2)C2CCCCC12` (stereo not given), the viability in test [1] is 98%; in test [3] it was 98% (inactive); in test [4] it was 105% (inactive); in test [5], 90.3% (inactive); in test [6] (setting [9]), 91.1%; in test [6] (setting [10]), 90.3%. Besides, the Her2 level in test [2] was 124% (inactive). Also, the differential viability (reversal) in test [6] (H69AR cells + 2 uM doxorubicin) was -0.825% (inactive). The inhibition in test [7] is -4.55% (inactive); in test [8], -11% (inactive).
Take `CCCC(NC(=O)c1ccccc1)c1nc2ccccc2n1Cc1ccc(C(=O)OC)o1` (stereo not given): the viability in test [1] was 98%; in test [3], 98% (inactive); in test [4], 85.4% (inactive); in test [5], 95% (inactive); in test [6] (setting [9]) it was 90.9%; in test [6] (setting [10]) it was 95%. Further, in test [2], the Her2 level was 105% (inactive). Moreover, the differential viability (reversal) in test [6] (H69AR cells + 2 uM doxorubicin) is 4.1% (inactive). Also, the inhibition was -2.76% (inactive) in test [7] and -9.17% (inactive) in test [8].
With `CN(C)CCCn1c(N)c(C#N)c2nc(C#N)c(C#N)nc21`, the viability in test [1] was 179%; in test [3], 179% (inactive); in test [4] it was 66.9% (inactive); in test [5], 90.1% (inactive); in test [6] (setting [9]), 93.1%; in test [6] (setting [10]), 90.1%. In addition, the Her2 level in test [2] is 47.5% (active). In test [6] (H69AR cells + 2 uM doxorubicin), the differential viability (reversal) was -3.03% (inactive). The inhibition in test [7] was -1.89% (inactive); in test [8], -1.75% (inactive).
Turning to `N[C@@H](Cc1ccccc1)c1nnc2sc(SCc3ccccc3)nn12`, the viability in test [1] was 90%; in test [3], 90% (inactive); in test [4], 85.2% (inactive); in test [5], 87.9% (inactive); in test [6] (setting [9]) it was 76.4%; in test [6] (setting [10]), 87.9%. The Her2 level in test [2] was 84.5% (inactive). In addition, the differential viability (reversal) in test [6] (H69AR cells + 2 uM doxorubicin) is 11.5% (inactive). Moreover, the inhibition is -3.07% (inactive) in test [7] and 0.48% (inactive) in test [8].
`COc1ccc2cc(CN(Cc3ccco3)C(c3nnnn3C3CCCCC3)C(C)C)c(=O)[nH]c2c1` (stereo not given): the viability in test [1] is 100%; in test [3], 100% (inactive); in test [4] it was 47.1% (inactive); in test [5] it was 33.1% (active); in test [6] (setting [9]) it was 25.8%; in test [6] (setting [10]), 33.1%. Also, the Her2 level in test [2] was 83% (inactive). Also, the differential viability (reversal) in test [6] (H69AR cells + 2 uM doxorubicin) is 7.31% (inactive). Moreover, the inhibition in test [7] is -0.54% (inactive); in test [8], -4.59% (inactive).
On to `CCS(=O)(=O)N1CCCC(C(=O)NCc2cccc(OC)c2)C1` (stereo not given), for which the viability in test [1] was 106%; in test [3], 106% (inactive); in test [4] it was 98.1% (inactive); in test [5], 96.6% (inactive); in test [6] (setting [9]), 102%; in test [6] (setting [10]), 96.6%. For the same molecule, the Her2 level in test [2] was 108% (inactive). Moreover, the differential viability (reversal) in test [6] (H69AR cells + 2 uM doxorubicin) is -4.98% (inactive). Moreover, the inhibition in test [7] is -5.2% (inactive); in test [8], 5.41% (inactive).
Take `Cc1nnc(C)n1/N=C/c1cccc(Oc2ccccc2)c1`: the viability in test [1] was 100%; in test [3] it was 100% (inactive); in test [4], 98% (inactive); in test [5] it was 87.4% (inactive); in test [6] (setting [9]) it was 82.6%; in test [6] (setting [10]), 87.4%. Also, the Her2 level in test [2] was 78.5% (inactive). In addition, the differential viability (reversal) in test [6] (H69AR cells + 2 uM doxorubicin) was 4.77% (inactive). The inhibition in test [7] was -1.97% (inactive); in test [8], 0.16% (inactive).
